Screens from PubChem BioAssay.
TRPC6 inh – mouse TRPC6 channel inhibitors, primary screen, cell-based, HEK293, membrane potential dye | Short transient receptor potential channel 6 (Mus musculus), Q61143 | ACh-evoked depolarization; hits give low values | B-score at 10 µM | 310,000 tested, 1.1% active | AID 2553, 2010;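 active = B-score under library mean minus 3 SD, initial fluorescence not abnormally high, positive integrated signal ratio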;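 note: B-score derived from integrated fluorescence ratio over the kinetic read; more negative B-score means stronger inhibition of depolarization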
Target sequence (Q61143 whole entry, looked up): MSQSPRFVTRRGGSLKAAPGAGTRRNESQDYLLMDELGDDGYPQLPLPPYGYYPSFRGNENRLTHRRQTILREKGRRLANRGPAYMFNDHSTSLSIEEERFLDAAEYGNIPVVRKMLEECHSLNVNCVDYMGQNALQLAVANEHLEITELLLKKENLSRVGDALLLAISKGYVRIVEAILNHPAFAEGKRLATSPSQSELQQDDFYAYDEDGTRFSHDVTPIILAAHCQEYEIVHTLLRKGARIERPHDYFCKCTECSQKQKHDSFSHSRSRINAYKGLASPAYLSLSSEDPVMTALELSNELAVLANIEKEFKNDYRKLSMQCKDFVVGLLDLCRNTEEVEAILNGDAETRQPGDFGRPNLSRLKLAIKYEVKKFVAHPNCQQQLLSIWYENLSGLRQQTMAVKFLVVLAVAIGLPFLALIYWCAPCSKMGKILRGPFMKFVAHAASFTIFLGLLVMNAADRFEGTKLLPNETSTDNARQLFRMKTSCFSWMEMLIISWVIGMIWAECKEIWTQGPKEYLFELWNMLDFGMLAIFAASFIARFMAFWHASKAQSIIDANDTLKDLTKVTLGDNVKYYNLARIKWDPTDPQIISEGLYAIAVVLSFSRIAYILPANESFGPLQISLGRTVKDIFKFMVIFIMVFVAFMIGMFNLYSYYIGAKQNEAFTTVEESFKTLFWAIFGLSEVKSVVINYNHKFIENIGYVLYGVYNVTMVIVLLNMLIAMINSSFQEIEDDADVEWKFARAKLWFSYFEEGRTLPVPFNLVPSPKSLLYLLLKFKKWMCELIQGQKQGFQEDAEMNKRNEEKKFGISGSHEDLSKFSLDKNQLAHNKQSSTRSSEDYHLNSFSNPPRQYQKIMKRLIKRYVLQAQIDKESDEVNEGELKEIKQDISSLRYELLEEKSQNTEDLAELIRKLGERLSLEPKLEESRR
TRPC4 PAM – positive allosteric modulators of TRPC4, primary screen, cell-based, mouse TRPC4beta, HEK293 mu-opioid, Fluo-4 calcium. DAMGO EC20, Fluo-4 Ca2+ flux; hits give high values. B-score at 10 µM. 310,000 tested, 0.42% active. AID 2227, 2009;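 active = B-score of calcium response area above 5 SD of library B-scores, with initial fluorescence ratio within 5 SD of library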;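 note: B-score of integrated fluorescence ratio over time as area under calcium response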
TRPC6 act – mouse TRPC6 channel activators, primary screen, cell-based, HEK293, membrane potential dye | 310,000 tested, 0.13% active | HEK293-TRPC6 membrane potential dye fluorescence; hits give high values | AID 2550, 2010 | B-score at 10 µM;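 active = B-score of the integrated fluorescence ratio above library mean plus 3 SD, and starting fluorescence ratio within library mean plus 5 SD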;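 note: higher score means more depolarization so channel activation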
TRPC4 block – inhibitors of mouse TRPC4 channel, primary screen, Fluo4 calcium, HEK293 TRPC4beta/mu-opioid cells; Short transient receptor potential channel 4 (Mus musculus), Q9QUQ5; DAMGO-evoked Fluo4 calcium flux; hits give low values; B-score at 10 µM; 300,000 tested, 0.39% active;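 active = B-score over 3 SD under the library average, no early fluorescence shift, positive overall ratio signal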
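Test system – stable TRPC4beta/mu-opioid receptor HEK293 cells · Probe or stimulus – DAMGO, a submaximal dose followed by a maximal one · Dosing – one concentration per compound · Signal – Fluo4 calcium fluorescence by kinetic imaging, 5 s 1 Hz baseline · Evaluation – per-well B score of integrated baseline-normalized Fluo4 ratio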
TRPC4 act – activators of mouse TRPC4 channel, primary screen, Fluo4 calcium, HEK293 TRPC4beta/mu-opioid cells; Short transient receptor potential channel 4 (Mus musculus), Q9QUQ5; AID 2237, 2010; B-score at 10 µM; Fluo4 calcium fluorescence; hits give high values; 310,000 tested, 0.49% active;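 active = B-score above 5 SD of library B-scores, and initial fluorescence ratio not above library mean plus 5 SD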;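 note: positive B-score marks a calcium rise read as TRPC4 activation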
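Assay system – TRPC4beta and mu-opioid receptor HEK293 stable cells · Measured by – Fluo4 fluorescence, kinetic · Schedule – dye loading 45 min room temperature, 110 s kinetic read · Read-out – B-scored integrated calcium fluorescence ratio · Controls – buffer and maximal DAMGO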
* hit, by the source's call; i = inactive. Compounds with a hit are over-represented: about 2.3% of the library has one in this group of screens.

SMILES | TRPC6 inh | TRPC4 PAM | TRPC6 act | TRPC4 block | TRPC4 act
C=CCN1CCC2(C)c3cc(O)ccc3CC1C2C (centres undefined) | i | i | i | i | i
O=[N+]([O-])c1ccc(N2CCNCC2)cc1NCC1CCCO1 (centres undefined) | i | i | i | i | i
Cc1ccsc1C(=O)C1CCCN(Cc2ccccc2O)C1 (centres undefined) | i | i | i | -6* | i
CN1CCN(Cc2ccc3ccccc3c2)CC1 | i | i | i | i | i
COc1ccc(Cl)cc1C(=O)C1CCCN(CCO)C1 (centres undefined) | i | i | i | i | 70*
COc1cc2c3cc1Oc1cc(ccc1O)C[C@@H]1c4c(cc(OC)c(O)c4Oc4ccc(cc4)C[C@H]3N(C)CC2)CCN1C | i | i | i | i | 117*
O=C(c1cc([N+](=O)[O-])ccc1N1CCNCC1)N1CCOCC1 | i | i | i | i | i
COc1ccc(O)c(CN2CCCC(C(=O)c3sccc3C)C2)c1 (centres undefined) | i | i | i | -7* | i
O=C(c1ccc2c3c(cccc13)CC2)C1CCCN(Cc2ncc[nH]2)C1 (centres undefined) | i | i | i | i | 46*
COc1ccc(CC(=O)Nc2ccc(C#N)c(Cl)c2)cc1S(=O)(=O)N1CCOCC1 | i | i | i | i | i
CCNC(=O)C1OC(n2cnc3c(N)ncnc32)C(O)C1O (centres undefined) | i | i | i | i | 53*
COP(=O)(OC)C(NC(C)=O)C(Cl)(Cl)Cl (centres undefined) | i | i | i | i | i
CCOc1c(Cl)cc(CNC(C)C(O)c2ccccc2)cc1OC (centres undefined) | i | i | i | -6* | i
C[N+]1(C)[C@@H]2CC[C@H]1CC(OC(=O)C(CO)c1ccccc1)C2 (some centres undefined) | -7.1* | i | i | i | i
Brc1ccc(CN2CCNCC2)s1 | i | 14* | i | i | i
Clc1cccc(C2NCCc3[nH]cnc32)c1 (centres undefined) | i | i | i | i | 50*
O=[N+]([O-])NC1=NCCN1Cc1ccc(Cl)nc1 | i | i | i | i | i
CN(CCOc1ccc(C=C2C(=O)NC(=O)NC2=O)cc1)c1ccccn1 | i | i | i | -6* | 46*
COc1ccc(CCC(=O)NCCc2cnc[nH]2)cc1 | i | i | i | i | i
Cc1ccc(C)c(NC(=S)NCCc2cnc[nH]2)c1 | i | i | i | i | 142*
CCC1=CCN(CCc2c(C)[nH]c3ccccc23)CC1 | i | i | i | i | i
Cc1ccccc1C(O)(Cc1ccccc1)C1CN2CCC1CC2 (centres undefined) | i | i | i | i | 87*
CCCC(C)n1[nH]c(=O)c2c1NC(=O)CSC2c1ccccc1 (centres undefined) | i | i | i | i | i
CCN1C[C@]2(OC(=O)c3ccccc3NC(C)=O)CCC(OC)C34C5C[C@H]6C(OC)[C@]5(O)[C@](O)(C[C@@H]6OC)C(C[C@@H]32)[C@H]14 (some centres undefined) | i | i | i | i | i
N=c1n(CCO)c2ccccc2n1Cc1ccccc1 | i | i | i | -7* | i
COc1ccc2c(CCN)c[nH]c2c1 | i | i | i | i | 81*
CN1CCN(c2c(F)cc([N+](=O)[O-])c(N)c2Br)CC1 | i | i | i | i | i
